Data taken from ChEMBL document CHEMBL1124859, “Nonsteroidal antiinflammatory drug hydroxamic acids. Dual inhibitors of both cyclooxygenase and 5-lipoxygenase” (J Med Chem, 1990).

Legend:
[1] = test system: Rattus norvegicus; experiment: In vivo percent inhibition of carrageenan foot-pad edema (CFE) after peroral administration was determined.; assay type: functional
How it was run: (§1)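 Compounds were given orally to rats at the stated doses in mg/kg. Groups held 7–14 animals each. Foot-pad edema was scored as percent inhibition against controls, or as the dose giving a set level of inhibition (ID25 or ID40).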

[2] = test system: Rattus norvegicus; experiment: In vivo percent inhibition of mycobacterium foot-pad edema (MFE) after peroral administration was determined.; assay type: functional; how it was run: as §1
[3] = test system: Rattus norvegicus; experiment: In vivo ulcerogenicity was determined after peroral administration in rat; assay type: functional
How it was run: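 Rats were dosed orally. The ulcerogenic dose (UD50) was taken as the oral dose in mg/kg that produced ulcers in 50% of the rats tested.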

[4] = species: Rattus norvegicus; experiment: Relative binding affinity to 5-lipoxygenase and cyclooxygenase
[5] = target: T1, Polyunsaturated fatty acid 5-lipoxygenase (Rattus norvegicus, UniProt P12527); experiment: Inhibition of 5-lipoxygenase in intact RBL-1 cell line; assay type: cell-based
T1 sequence (P12527 whole entry): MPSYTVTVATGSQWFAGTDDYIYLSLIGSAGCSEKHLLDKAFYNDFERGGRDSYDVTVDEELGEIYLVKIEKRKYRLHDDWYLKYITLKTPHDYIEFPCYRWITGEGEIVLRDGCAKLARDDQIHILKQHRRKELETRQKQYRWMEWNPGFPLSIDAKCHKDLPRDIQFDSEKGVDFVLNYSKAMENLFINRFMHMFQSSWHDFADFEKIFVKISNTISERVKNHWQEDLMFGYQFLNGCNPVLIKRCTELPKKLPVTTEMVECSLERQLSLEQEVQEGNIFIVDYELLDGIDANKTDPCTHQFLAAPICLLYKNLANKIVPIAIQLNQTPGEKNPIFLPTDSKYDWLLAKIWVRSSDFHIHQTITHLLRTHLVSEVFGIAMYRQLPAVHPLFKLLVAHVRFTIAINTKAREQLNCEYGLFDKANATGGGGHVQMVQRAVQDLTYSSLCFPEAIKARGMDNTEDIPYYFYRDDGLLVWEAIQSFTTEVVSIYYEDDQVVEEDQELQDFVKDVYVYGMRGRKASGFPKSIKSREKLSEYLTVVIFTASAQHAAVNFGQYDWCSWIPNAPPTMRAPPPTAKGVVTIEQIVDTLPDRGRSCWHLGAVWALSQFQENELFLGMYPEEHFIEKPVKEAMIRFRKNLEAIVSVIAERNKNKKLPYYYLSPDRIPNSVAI
How it was run: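 RBL-1 cells at 2 × 10⁶ cells/mL were held in PBS with 1.0 mM Ca²⁺. They were incubated with or without inhibitor for 7 min at 37 °C, with 5 μM ionophore A-23187. LTB₄ was measured by radioimmunoassay. IC50 came from regression of percent inhibition against inhibitor concentration; otherwise percent inhibition at the highest concentration tested was given.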

[6] = test system: Rattus norvegicus; experiment: In vivo ulcerogenicity was determined after peroral administration at a dose of 200 mg/kg in rat; No significant ulceration; assay type: functional, organism-based; parameters: dose 200 mg/kg

Cc1ccc(Cl)c(Nc2ccccc2C(=O)[O-])c1Cl.O.[Na+] [MECLOFENAMATE SODIUM]
ID25 [1]: 8.2 mg/kg | ID40 [2]: 0.39 mg/kg | UD50 [3]: 36 mg/kg

CONC(=O)Cc1c(C)n(C(=O)c2ccc(Cl)cc2)c2ccc(OC)cc12
UD50 [3]: 42 mg/kg | IC50 ratio [4]: > 120

CC(C)Cc1ccc(C(C)C(=O)N(C)O)cc1 (centres undefined)
IC50 ([5]; read-out: IC50): 1.2 µM | IC50 ratio [4]: 0.06

CC1=C(CC(=O)O)c2cc(F)ccc2/C1=C\c1ccc([S+](C)[O-])cc1 (centres undefined)
IC50 ([5]; read-out: IC50): > 100 µM

COc1ccc2c(c1)c(CC(=O)N(O)C(C)C)c(C)n2C(=O)c1ccc(Cl)cc1
ID40 [2]: 0.82 mg/kg | UD50 [6]: No significant inhibition

CONC(=O)CC1=C(C)/C(=C/c2ccc([S+](C)[O-])cc2)c2ccc(F)cc21 (centres undefined)
IC50 ([5]; read-out: IC50): 26 µM

CONC(=O)C(C)c1ccc(CC(C)C)cc1 (centres undefined)
IC50 ([5]; read-out: IC50): > 32 µM | IC50 ratio [4]: > 5.5

Cc1ccc(Cl)c(Nc2ccccc2C(=O)NO)c1Cl
ID40 [2]: 27 mg/kg | UD50 [6]: No significant inhibition

CC(C)Cc1ccc(C(C)C(=O)NO)cc1 (centres undefined) [IBUPROXAM]
IC50 ([5]; read-out: IC50): 20 µM | IC50 ratio [4]: 2

Cc1ccc(Cl)c(Nc2ccccc2C(=O)N(C)O)c1Cl
ID25 [1]: 0.2 mg/kg | ID40 [2]: 2.5 mg/kg | UD50 [6]: No significant inhibition

COc1ccc2c(c1)c(CC(=O)O)c(C)n2C(=O)c1ccc(Cl)cc1 [INDOMETHACIN]
IC50 ([5]; read-out: IC50): > 100 µM | ID40 [2]: 0.21 mg/kg | UD50 [3]: 5.4 mg/kg

CC(C)Cc1ccc(C(C)C(=O)O)cc1 (centres undefined) [IBUPROFEN]
IC50 ([5]; rbl-1): No significant inhibition

CONC(=O)c1ccccc1Nc1c(Cl)ccc(C)c1Cl
ID25 [1]: 1.3 mg/kg | ID40 [2]: 24 mg/kg | UD50 [6]: No significant inhibition

COc1ccc2c(c1)c(CC(=O)NO)c(C)n2C(=O)c1ccc(Cl)cc1 [OXAMETACIN]
UD50 [3]: 103 mg/kg | IC50 ratio [4]: 6.8
